Measurements taken from ChEMBL document CHEMBL1671645, “Pharmacokinetics and absorption of posaconazole oral suspension under various gastric conditions in healthy volunteers” (Antimicrob Agents Chemother, 2009).

What was measured:
[1] = AUC in fasted healthy human at 400 mg administered as single dose suspension; format: ADME, organism-based; details: plasma
[2] = Apparent volume of distribution in fasted healthy human at 400 mg administered as single dose suspension after consumption of high fat meal; format: ADME, organism-based; details: in vivo, read-out: Vc/F
Outline: (§1)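 In a crossover of 12 healthy subjects, each took a single 400 mg oral suspension dose 5 min before, midway through (about 10 min into a 20-min meal), or 20 min after a high-fat meal of about 50 g fat. Plasma was drawn 0–168 h and measured by LC-MS/MS. Parameters are noncompartmental, with AUC to the last measurable time.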

[3] = system: Homo sapiens; test: Toxicity in healthy human assessed as dizziness at 400 mg administered as single dose suspension coadministered with nutritional supplement and 10 mg metoclopramide; format: organism-based; details: in vivo
Outline: (§2)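 Three-way randomized crossover in 13 healthy volunteers with a 7- to 10-day washout. Each period was one 400-mg oral posaconazole suspension dose with a nutritional supplement. Metoclopramide 10 mg was given orally three times daily on the day before and the day of dosing; loperamide was a single 4 mg. Safety was assessed from adverse events, tabulated by body system and severity per treatment.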

[4] = system: Homo sapiens; test: Toxicity in healthy human assessed as headache at 400 mg BID, po administered as suspension for 7 days; format: organism-based; details: in vivo, 168 h
Outline: (§3)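 Healthy volunteers (n = 12) took oral posaconazole suspension (40 mg/ml) for 7 days in a four-way randomized crossover with a 14- to 21-day washout. Subjects stayed fasted throughout, with nonfat snacks up to 800 cal/day allowed. Where given, Boost was taken with each dose. Safety covered adverse events, vital signs, clinical labs and 12-lead ECG, with AEs tabulated by body system and severity per treatment.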

[5] = Tmax in healthy human at 400 mg BID, po administered as suspension for 7 days coadministered with nutritional supplement; format: ADME, organism-based; details: in vivo
Outline: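 Healthy volunteers given oral suspension (40 mg/ml) for 7 days, fasted or with nutritional supplement (Boost); four-way crossover, 14–21-day washout, nonfat snacks ≤800 cal/day allowed. On day 7 only the morning dose was given; plasma sampled predose to 168 h after it. LC-MS/MS (LLOQ 5.00 ng/ml). t1/2 = ln(2)/K from log-linear terminal slope; Tmax as median.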

[6] = system: Homo sapiens; test: Toxicity in healthy human assessed as nausea at 400 mg administered as single dose suspension coadministered with nutritional supplement and 10 mg metoclopramide; format: organism-based; details: in vivo; outline: as §2
[7] = Apparent volume of distribution in fasted healthy human at 400 mg administered as single dose suspension coadministered with acidic carbonated beverage and proton pump inhibitor; format: ADME, organism-based; details: in vivo, read-out: Vc/F
Outline: (§4)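 This was a four-way crossover in 12 healthy subjects with 7–10 day washouts. Each took one fasting 400 mg oral suspension dose, with 12 oz ginger ale and/or esomeprazole 40 mg once each morning on days −2 to 1, with dosing on day 1. Plasma was sampled 0–168 h and measured by LC-MS/MS (LLOQ 5.00 ng/ml). Analysis was noncompartmental, with CL/F = dose/AUC_I and V/F = (CL/F)/K.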

[8] = system: Homo sapiens; test: Toxicity in healthy human assessed as dizziness at 400 mg administered as single dose suspension coadministered with nutritional supplement; format: organism-based; details: in vivo; outline: as §2
[9] = system: Homo sapiens; test: Toxicity in healthy human assessed as adverse events at 400 mg BID, po administered as suspension for 7 days coadministered with nutritional supplement; format: organism-based; details: in vivo, 168 h
Outline: (§5)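 Healthy volunteers monitored for adverse events, vital signs, clinical laboratory values and 12-lead ECG. Adverse events tabulated by body system or organ class and severity and summarized by treatment across the crossover regimens.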

[10] = system: Homo sapiens; test: Apparent total body clearance in healthy human at 200 mg QID, po administered as suspension for 7 days coadministered with nutritional supplement; format: ADME, organism-based; details: in vivo, 168 h
Outline: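 Twelve healthy subjects took oral suspension for 7 days as 400 mg BID or 200 mg QID, either fasting or with a Boost-type nutritional supplement, in a crossover with 14–21 day washouts. Nonfat snacks of 800 cal/day or less were allowed. Plasma was sampled 0–168 h after the day-7 morning dose only and analysed by LC-MS/MS. AUC is AUC_τ, normalized to dose.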

[11] = Apparent total body clearance in fasted healthy human at 400 mg administered as single dose suspension; format: ADME, organism-based; details: in vivo
[12] = Apparent volume of distribution in healthy human at 400 mg administered as single dose suspension coadministered with nutritional supplement and 4 mg loperamide as two 2 mg tablets; format: ADME, organism-based; details: in vivo, po, read-out: Vc/F
Outline: (§6)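 A three-way crossover in 13 healthy subjects gave one 400 mg oral suspension dose with a nutritional supplement, either alone, with metoclopramide 10 mg orally three times daily on the day before and the day of dosing, or with a single 4 mg dose of loperamide. Plasma was taken 0–168 h for LC-MS/MS. Analysis was noncompartmental.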

[13] = Half life in fasted healthy human at 400 mg administered as single dose suspension after 20 mins after consumption of high fat meal; format: ADME, organism-based; details: in vivo
Outline: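 Single oral suspension dose in healthy volunteers while fasting, 5 min before, midway through (about 10 min into a 20-min meal), or 20 min after a high-fat meal (approx 50 g fat); four-way crossover, 7–10-day washout. Plasma 0–168 h by LC-MS/MS (LLOQ 5.00 ng/ml). t1/2 = ln(2)/K; Tmax median.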

[14] = system: Homo sapiens; test: Toxicity in healthy human assessed as asthenia at 200 mg QID, po administered as suspension for 7 days; format: organism-based; details: in vivo, 168 h; outline: as §5
[15] = system: Homo sapiens; test: Toxicity in healthy human assessed as dizziness at 400 mg BID, po administered as suspension for 7 days coadministered with nutritional supplement; format: organism-based; details: in vivo, 168 h; outline: as §3
[16] = Apparent total body clearance in healthy human at 400 mg administered as single dose suspension coadministered with nutritional supplement and 4 mg loperamide as two 2 mg tablets; format: ADME, organism-based; details: in vivo, po; outline: as §6
[17] = Apparent total body clearance in fasted healthy human at 400 mg administered as single dose suspension coadministered with proton pump inhibitor; format: ADME, organism-based; details: in vivo; outline: as §4
[18] = Apparent volume of distribution in fasted healthy human at 400 mg administered as single dose suspension after 20 mins after consumption of high fat meal; format: ADME, organism-based; details: in vivo, po; outline: as §1
[19] = system: Homo sapiens; test: Toxicity in healthy human assessed as adverse events at 200 mg QID, po administered as suspension for 7 days; format: organism-based; details: in vivo, 168 h; outline: as §5
[20] = Half life in fasted healthy human at 400 mg administered as single dose suspension; format: ADME, organism-based; details: in vivo
Outline: (§7)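 Single oral suspension dose in fasting healthy volunteers, alone, with 12 oz ginger ale, after esomeprazole 40 mg once each morning days −2 to 1, or both; four-way crossover, 7–10-day washout. EDTA plasma 0–168 h. LC-MS/MS (LLOQ 5.00 ng/ml). t1/2 = ln(2)/K from terminal log-linear regression; Tmax median.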

[21] = Half life in fasted healthy human at 400 mg administered as single dose suspension coadministered with acidic carbonated beverage and proton pump inhibitor; format: ADME, organism-based; details: in vivo; outline: as §7
[22] = system: Homo sapiens; test: Toxicity in healthy human assessed as adverse events at 400 mg administered as single dose suspension coadministered with acidic carbonated beverage; format: organism-based; details: in vivo; outline: as §5
[23] = system: Homo sapiens; test: Toxicity in healthy human assessed as nausea at 400 mg administered as single dose suspension coadministered with nutritional supplement and 4 mg loperamide as two 2 mg tablets; format: organism-based; details: in vivo; outline: as §2
[24] = Cmax in healthy human plasma at 400 mg administered as single dose suspension coadministered with nutritional supplement and 10 mg metoclopramide; format: ADME, organism-based; set-up: dose 400 mg; outline: as §6
[25] = AUC in fasted healthy human at 400 mg administered as single dose suspension coadministered with acidic carbonated beverage and proton pump inhibitor; format: ADME, organism-based; details: plasma; outline: as §4
[26] = Half life in fasted healthy human at 400 mg administered as single dose suspension coadministered with proton pump inhibitor; format: ADME, organism-based; details: in vivo; outline: as §7

Compound: CC[C@@H]([C@H](C)O)n1ncn(-c2ccc(N3CCN(c4ccc(OC[C@@H]5CO[C@@](Cn6cncn6)(c6ccc(F)cc6F)C5)cc4)CC3)cc2)c1=O [POSACONAZOLE]
- AUC [1]: 5600 ng·h/mL
- Vd/F [2]: 757 L
- Activity [3]: 15%
- Activity [4]: 25%
- Tmax [5]: 6 h
- Activity [6]: 23%
- Vd/F [7]: 3920 L
- Activity [8]: 15%
- Activity [9]: 75%
- CL/F [10]: 20.4 L/h
- CL/F [11]: 1830 mL/min
- Vd/F [12]: 1750 L
- half-life [13]: 22.6 h
- Activity [14]: 25%
- Activity [15]: 33%
- CL/F [16]: 743 mL/min
- CL/F [17]: 1930 mL/min
- Vd/F [18]: 757 L
- Activity [19]: 75%
- half-life [20]: 27.4 h
- half-life [21]: 27.8 h
- Activity [22]: 25%
- Activity [23]: 23%
- Cmax [24]: 232 ng/mL
- AUC [25]: 4180 ng·h/mL
- half-life [26]: 25.7 h
